Experimental data collected from several papers.
Protocols differ between the studies behind these lines.
Neuronal acetylcholine receptor; alpha9/alpha10: Neuronal acetylcholine receptor; alpha9/alpha10 (Homo sapiens, UniProt Q9GZZ6+Q9UGM1)
CA2: Carbonic anhydrase 2 (CA2, Homo sapiens, UniProt P00918)

COc1ccc2[nH]c3c(c2c1)CCN(C)CC3  IC50 (Neuronal acetylcholine receptor; alpha9/alpha10; ion current; antagonist; two-electrode voltage clamp; oocytes): 3.2 µM
CNC(=O)c1ccc(-c2cnn3ccc(C(=O)N(C)c4ccc(Cl)c(C(=O)O)c4)cc23)cc1  IC50 (STE20-like serine/threonine-protein kinase (SLK, Homo sapiens, UniProt Q9H2G2); enzyme activity; inhibitor): > 30 µM
COc1ccc(S(=O)(=O)Oc2ccccc2C=NNC(=O)c2ccc(F)cc2)cc1  IC50 (CA2; enzyme activity; inhibitor; absorbance): 0.156 µM
COc1ccc2c3c([nH]c2c1)CCN(C)CC3  IC50 (Neuronal acetylcholine receptor; alpha9/alpha10; ion current; antagonist; two-electrode voltage clamp; oocytes): 3 µM
CC[N+]1(CC)CCN(c2ccc(NC(=O)c3cccc(C)n3)cc2)CC1  EC50 (Neuronal acetylcholine receptor; alpha9/alpha10; ion current; agonist; two-electrode voltage clamp; oocytes): 0.83 µM
COc1ccc(S(=O)(=O)Oc2ccc(C=NNC(=O)c3ccc(F)cc3)cc2)cc1  IC50 (CA2; enzyme activity; inhibitor; absorbance): 0.0974 µM
CNC(=O)c1ccc(-c2cnn3ccc(C(=O)N(C)c4ccc(Cl)c(C(=O)OC)c4)cc23)cc1  IC50 (Receptor tyrosine-protein kinase erbB-2 (ERBB2, Homo sapiens, UniProt P04626); enzyme activity; inhibitor): > 30 µM
CCCNC(=O)c1ccc(N2CC[N+](CC)(CC)CC2)cc1  EC50 (Neuronal acetylcholine receptor; alpha9/alpha10; ion current; agonist; two-electrode voltage clamp; oocytes): 11 µM
COc1ccc(S(=O)(=O)Oc2cccc(C=NNC(=O)c3ccc(F)cc3)c2)cc1  IC50 (CA2; enzyme activity; inhibitor; absorbance): 0.139 µM
COC(=O)c1cc(N(C)C(=O)c2ccn3ncc(-c4ccc(C(=O)O)cc4)c3c2)ccc1Cl  IC50 (cAMP-dependent protein kinase catalytic subunit alpha (PRKACA, Homo sapiens, UniProt P17612); enzyme activity; inhibitor): > 30 µM
